In ChEMBL document CHEMBL1129943, “5-aminocoumarans: dual inhibitors of lipid peroxidation and dopamine release with protective effects against central nervous system trauma and ischemia” (J Med Chem, 1997):

Assays:
Format in all cases: functional
Mus musculus [1] = organism: Mus musculus; assay: Peroral dose required to reduce by 50% the score of excitatory behavior induced by intrathecal injection of ferrous chloride in mice; details: central, read-out: ID50 (the source's name)
Method in brief: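 Male Slc:ICR mice, 5 weeks old, 10 per dose. Compound given orally 30 min before intrathecal 5 μL of 50 mM FeCl2 in saline (between L6 and S1). Vehicle was water, or 0.5% gum arabic suspension. Behaviour scored 0–5 (biting to death) from 15 min to 1 h. ID50 from three or four doses, relative to vehicle score.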

Mus musculus [2] = assay: Percentage increase of locomotor activity in mice at dose of 0.1 mg/kg dihydrochloride (10 mice were used)
Method in brief: (§1)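 Male ICR mice, 5 weeks, 25–35 g, acclimated 90 min. (S)- or (R)-dihydrochloride given ip in 5% gum arabic. Methamphetamine 1 mg/kg ip in saline given 30 min later. Locomotor activity recorded afterwards and expressed relative to saline–methamphetamine controls; two-tailed Student's t-test.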

Mus musculus [3] = assay: Percentage increase of locomotor activity in mice at dose of 1 mg/kg dihydrochloride (9 mice were used)
Mus musculus [4] = assay: Locomotor activity was measured for 1 hour after administration of 1 mg/kg dihydrochloride in mice (9 mice were used); method in brief: as §1
Mus musculus [5] = assay: Percentage increase of locomotor activity in mice at dose of 0.3 mg/kg dihydrochloride (9 mice were used); method in brief: as §1
Mus musculus [6] = assay: Percentage increase of locomotor activity in mice at dose of 1 mg/kg apomorphine (11 mice were used)
Method in brief: (§2)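 Male ICR mice, 5 weeks. Dihydrochloride given ip 30 min before apomorphine 1 mg/kg sc, the hypermotility inducer used in place of methamphetamine. Spontaneous motor activity monitored afterwards; two-tailed Student's t-test.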

Mus musculus [7] = assay: Locomotor activity was measured for 1 hour after administration of 0.3 mg/kg dihydrochloride in mice (9 mice were used); method in brief: as §1
Mus musculus [8] = assay: Locomotor activity was measured for 1 hour after administration of 1 mg/kg apomorphine in mice (11 mice were used); method in brief: as §2
Mus musculus [9] = assay: Locomotor activity was measured for 1 hour after administration of 0.1 mg/kg dihydrochloride in mice (10 mice were used); method in brief: as §1
Mus musculus [10] = assay: Locomotor activity was measured for 1 hour after administration of 3 mg/kg of dihydrchloride in mice (13 mice were used); method in brief: as §1
Mus musculus [11] = assay: Percentage increase of locomotor activity in mice at a dose of 3 mg/kg dihydrochloride (13 mice were used); method in brief: as §1
Mus musculus [12] = assay: Percentage increase of locomotor activity in mice at a dose of 10 mg/kg dihydrochloride (16 mice were used); method in brief: as §1
Mus musculus [13] = assay: Locomotor activity was measured for 1 hour after administration of 1 mg/kg of dihydrchloride in mice (15 mice were used); method in brief: as §1
Mus musculus [14] = assay: Percentage increase of locomotor activity in mice at a dose of 1 mg/kg dihydrochloride (15 mice were used); method in brief: as §1
Mus musculus [15] = assay: Locomotor activity was measured for 1 hour after administration of 10 mg/kg of dihydrchloride in mice (16 mice were used); method in brief: as §1

Row | SMILES | ED50 (Mus musculus [1]) [mg/kg] | Increase (Mus musculus [2]) [%] | Increase (Mus musculus [3]) [%] | Locomotor activity (Mus musculus [4]) | Increase (Mus musculus [5]) [%] | Increase (Mus musculus [6]) [%] | Locomotor activity (Mus musculus [7]) | Locomotor activity (Mus musculus [8]) | Locomotor activity (Mus musculus [9]) | Locomotor activity (Mus musculus [10]) | Increase (Mus musculus [11]) [%] | Increase (Mus musculus [12]) [%] | Locomotor activity (Mus musculus [13]) | Increase (Mus musculus [14]) [%] | Locomotor activity (Mus musculus [15])
1 | Cc1c(C)c2c(c(C)c1N)C[C@@](C)(CN1CCC(c3ccccc3)CC1)O2 | 10.8 | 113.2 | 35.1 | 773 | 54.4 | 124.5 | 1102 | 841 | 2103 | – | – | – | – | – | –
2 | Cc1c(C)c2c(c(C)c1N)C[C@](C)(CN1CCC(c3ccccc3)CC1)O2 | 11.6 | – | – | – | – | – | – | – | – | 1852 | 169 | 67.7 | 1472 | 129 | 889
